Measurements taken from ChEMBL document CHEMBL3272339, “Catechol O-methyltransferase. 7. Affinity labeling with the oxidation products of 6-aminodopamine” (J Med Chem, 1976).
Activity calls are given as the source filed them. The calls are words filed in the database; no cut-off is given here.

Tests used:
[1] = target: T1, Catechol O-methyltransferase (Rattus norvegicus) (UniProt P22734); assay: Inhibition of Sprague-Dawley rat liver COMT under aerobic condition at 37 degC in presence of antioxidant sodium metabisulfite
T1 sequence (whole entry): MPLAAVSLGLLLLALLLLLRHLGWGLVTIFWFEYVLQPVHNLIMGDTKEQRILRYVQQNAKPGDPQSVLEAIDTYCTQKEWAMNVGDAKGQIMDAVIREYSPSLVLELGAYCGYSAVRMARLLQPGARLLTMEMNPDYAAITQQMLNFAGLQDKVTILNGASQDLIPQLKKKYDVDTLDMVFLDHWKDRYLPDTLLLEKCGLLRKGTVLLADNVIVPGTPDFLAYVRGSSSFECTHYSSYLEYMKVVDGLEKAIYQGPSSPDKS

[2] = target: T1, Catechol O-methyltransferase (Rattus norvegicus); assay: Inhibition of Sprague-Dawley rat liver COMT under aerobic condition at 37 degC in presence of catalase
[3] = target: T1, Catechol O-methyltransferase (Rattus norvegicus); assay: Inhibition of Sprague-Dawley rat liver COMT under anaerobic condition at 37 degC
[4] = Chemical stability of the compound in seal ampules containing water under nitrogenous condition at 5 umol/ml measured up to 4 hrs; type: physicochemical; details: buffer, 5000 µM
Outline: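 Stock prepared fresh for each experiment at 5 μmol/ml in water in sealed ampules under nitrogen; aliquots withdrawn as needed and checked for signs of oxidation over up to 4 hr.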

[5] = target: T1, Catechol O-methyltransferase (Rattus norvegicus); assay: Irreversible inhibition of Sprague-Dawley rat liver COMT
[6] = Half life of the compound assessed as cyclization to 6-hydroxy-2H-indol-5(3H)-one at 37 degC; type: physicochemical
[7] = target: T1, Catechol O-methyltransferase (Rattus norvegicus); assay: Inhibition of Sprague-Dawley rat liver COMT at 0.25 to 1.25 mM preincubated for > 50 mins at 37 degC
Outline: (§1)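 COMT came from male Sprague–Dawley rat liver (180–200 g), purified about 50-fold through the calcium phosphate stage. Inhibitor (fresh aqueous stock under N₂) was preincubated with enzyme, MgCl₂ and phosphate buffer pH 7.60 at 37°. Timed aliquots were assayed for 5 min at 37° with ¹⁴C-SAM and 3,4-dihydroxybenzoate or DHA, stopped with HCl, and products extracted and counted. Residual activity was taken against unpreincubated controls, in duplicate.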

[8] = Chemical stability of the compound assessed as polymerization under aerobic condition by spectrophotometric analysis; type: physicochemical
[9] = target: T1, Catechol O-methyltransferase (Rattus norvegicus); assay: Inhibition of Sprague-Dawley rat liver COMT assessed as residual activity under aerobic condition at 189 uM at 37 degC after 40 mins relative to control
Outline: (§2)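 Partially purified rat liver COMT (male Sprague-Dawley, calcium phosphate stage, ~50-fold) preincubated at 37° with inhibitor (189 μM), MgCl2 1.38 mM, phosphate buffer pH 7.60. Additions: sodium metabisulfite 0.15 M or catalase 250 μg. Anaerobic runs in sealed ampules under nitrogen. Residual activity vs unpreincubated controls; duplicates.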

[10] = target: T1, Catechol O-methyltransferase (Rattus norvegicus); assay: Inhibition of Sprague-Dawley rat liver COMT assessed as residual activity under anaerobic condition at 189 uM at 37 degC after 40 mins relative to control; outline: as §2
[11] = target: T1, Catechol O-methyltransferase (Rattus norvegicus); assay: Inhibition of Sprague-Dawley rat liver COMT assessed as residual activity under aerobic condition at 189 uM at 37 degC after 40 mins in presence of antioxidant sodium metabisulfite relative to control; outline: as §2
[12] = target: T1, Catechol O-methyltransferase (Rattus norvegicus); assay: Inhibition of Sprague-Dawley rat liver COMT assessed as residual activity under aerobic condition at 189 uM at 37 degC after 40 mins in presence of catalase relative to control; outline: as §2
[13] = target: T1, Catechol O-methyltransferase (Rattus norvegicus); assay: Inhibition of Sprague-Dawley rat liver COMT using 2.5 mM DHA as substrate assessed as residual activity under aerobic condition at 189 uM at 37 degC after 40 mins relative to control
[14] = target: T1, Catechol O-methyltransferase (Rattus norvegicus); assay: Inhibition of Sprague-Dawley rat liver COMT using 10 mM DHA as substrate assessed as residual activity under aerobic condition at 189 uM at 37 degC after 40 mins relative to control
[15] = target: T1, Catechol O-methyltransferase (Rattus norvegicus); assay: Inhibition of Sprague-Dawley rat liver COMT using 0.76 mM SAM as substrate assessed as residual activity under aerobic condition at 189 uM at 37 degC after 40 mins relative to control
[16] = target: T1, Catechol O-methyltransferase (Rattus norvegicus); assay: Inhibition of Sprague-Dawley rat liver COMT using 0.76 mM SAH as substrate assessed as residual activity under aerobic condition at 189 uM at 37 degC after 40 mins relative to control
[17] = target: T1, Catechol O-methyltransferase (Rattus norvegicus); assay: Inhibition of Sprague-Dawley rat liver COMT using 2.5 mM DHA/0.4 mM SAM as substrate assessed as residual activity under aerobic condition at 189 uM at 37 degC after 40 mins relative to control
[18] = target: T1, Catechol O-methyltransferase (Rattus norvegicus); assay: Inhibition of Sprague-Dawley rat liver COMT using 10 mM DHA/0.4 mM SAM as substrate assessed as residual activity under aerobic condition at 189 uM at 37 degC after 40 mins relative to control
[19] = target: T1, Catechol O-methyltransferase (Rattus norvegicus); assay: Inhibition of Sprague-Dawley rat liver COMT using 10 mM DHA/0.4 mM SAH as substrate assessed as residual activity under aerobic condition at 189 uM at 37 degC after 40 mins relative to control
[20] = target: T1, Catechol O-methyltransferase (Rattus norvegicus); assay: Inhibition of Sprague-Dawley rat liver COMT at 0.25 mM preincubated for > 50 mins at 37 degC
[21] = target: T1, Catechol O-methyltransferase (Rattus norvegicus); assay: Inhibition of Sprague-Dawley rat liver COMT using > 0.3 mM SAM as substrate at 0.19 mM at 37 degC after 40 mins
[22] = target: T1, Catechol O-methyltransferase (Rattus norvegicus); assay: Inhibition of Sprague-Dawley rat liver COMT using > 0.3 mM SAH as substrate at 0.19 mM at 37 degC after 40 mins
[23] = target: T1, Catechol O-methyltransferase (Rattus norvegicus); assay: Inhibition of Sprague-Dawley rat liver COMT at 16 to 64 uM preincubated > 50 mins at 37 degC; outline: as §1
[24] = target: T1, Catechol O-methyltransferase (Rattus norvegicus); assay: Inhibition of Sprague-Dawley rat liver COMT under aerobic condition at 5 mM preincubated up to 90 mins followed by enzyme addition at 37 degC measured after 20 mins
Outline: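 Inhibitor at 5.0 mM in phosphate buffer pH 7.60 was air-oxidised at 37° for various times. Aliquots then went into preincubation mixtures with purified rat liver COMT (final 64 μM) for 20 min at 37°. Residual activity was measured by the radiochemical assay with ¹⁴C-SAM and catechol substrate, with methylated products extracted into toluene–isoamyl alcohol and counted.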

[25] = target: T1, Catechol O-methyltransferase (Rattus norvegicus); assay: Inhibition of Sprague-Dawley rat liver COMT

## Br.Br.CN(C)CCc1cc(O)c(O)cc1N
[1]
  inhibition: inactive
[2]
  inhibition: Active
[3]
  inhibition: inactive
[4]
  Stability: Stable
[5]
  inhibition: Active

## N=C1C=C(O)C(=O)C=C1CCN
[6]
  half-life: 0.5 min

## Br.NCC1(c2cc(O)c(O)cc2N)CCCC1
[1]
  inhibition: inactive
[3]
  inhibition: inactive
[7]
  inhibition: Active
[4]
  Stability: Stable

## Br.CN(C)CCC1=CC(=O)C(O)=CC1=N
[8]
  Stability: Unstable

## NCCc1cc(O)c(O)cc1N
[9]
  Activity: 2%
[10]
  Activity: 103%
[11]
  Activity: 77%
[12]
  Activity: 1%
[13]
  Activity: 10%
[14]
  Activity: 17%
[15]
  Activity: 26%
[16]
  Activity: 52%
[17]
  Activity: 63%
[18]
  Activity: 85%
[19]
  Activity: 94%
[20]
  inhibition: Active
[4]
  Stability: Stable
[21]
  inhibition: Active
[22]
  inhibition: Active
[5]
  inhibition: Active

## Br.C[N+](C)(C)CCc1cc(O)c(O)cc1N.[Br-]
[1]
  inhibition: inactive
[2]
  inhibition: Active
[23]
  inhibition: inactive
[24]
  inhibition: inactive
[3]
  inhibition: inactive
[4]
  Stability: Stable
[5]
  inhibition: Active

## C[N+](C)(C)CCC1=CC(=O)C(O)=CC1=N.[Br-]
[8]
  Stability: Unstable

## Br.CC(N)C(C)(C)c1cc(O)c(O)cc1N (centres undefined)
[1]
  inhibition: inactive
[3]
  inhibition: inactive
[4]
  Stability: Stable
[25]
  inhibition: Active
